Measurements: ChEMBL document CHEMBL5661984, “Allosteric ligands for the pharmacologically dark receptors GPR68 and GPR65” (Nature, 2015)
The source made the active and inactive calls. No cut-off for these calls is given here.

Legend:
[1] = Antagonist activity against GPR65 D153A mutant (unknown origin) transfected in human HEK293T cells incubated for 15 mins by luminescence counter analysis; format: cell-based; conditions: HEK-293T, 0.25 h
Method in brief: (§1)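 GloSensor split-luciferase cAMP assay. HEK293-T cells transiently co-transfected with GPR65 (wild type or the D153A, R187L, F242A or Y272A mutant) and GloSensor 7A reporter. Cells plated in DMEM with 1% dialyzed FBS for at least 6 h, then loaded with luciferin (4 mM, in drug buffer pH 8.4) for 90 min at 37°C. Compounds added at set pH in HBSS with 10 mM HEPES/10 mM MES, with TAPS for higher pH. Luminescence read after about 20 min at room temperature. Data normalized to buffer basal and fitted to a 4-parameter logistic.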

HEK293T [2] = assay: Antagonist activity against GPR65 Y272A mutant (unknown origin) transfected in human HEK293T cells incubated for 15 mins by luminescence counter analysis; format: cell-based; conditions: filed as antagonist; method in brief: as §1
[3] = target: T1, G-protein coupled receptor 65 (Homo sapiens, UniProt Q8IYL9); assay: Agonist activity against GPR65 (unknown origin) transfected in human HEK293T cells on pH 6.80 to 7.40 at 30 uM incubated for 15 mins by luminescence counter analysis; format: functional, cell-based
T1 sequence (Q8IYL9 whole entry): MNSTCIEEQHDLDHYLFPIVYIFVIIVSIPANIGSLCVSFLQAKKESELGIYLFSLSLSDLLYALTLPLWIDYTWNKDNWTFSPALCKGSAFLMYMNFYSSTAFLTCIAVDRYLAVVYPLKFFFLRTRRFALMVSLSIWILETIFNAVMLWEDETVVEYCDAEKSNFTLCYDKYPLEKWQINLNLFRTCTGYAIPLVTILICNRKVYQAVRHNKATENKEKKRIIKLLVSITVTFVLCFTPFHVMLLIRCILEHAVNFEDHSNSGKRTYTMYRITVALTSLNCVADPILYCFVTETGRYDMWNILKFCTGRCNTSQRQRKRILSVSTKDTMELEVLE

HEK293T [4] = assay: Antagonist activity against GPR65 R187L mutant (unknown origin) transfected in human HEK293T cells incubated for 15 mins by luminescence counter analysis; format: cell-based; conditions: filed as antagonist; method in brief: as §1
HEK293T [5] = assay: Antagonist activity against GPR65 F242A mutant (unknown origin) transfected in human HEK293T cells incubated for 15 mins by luminescence counter analysis; format: cell-based; conditions: filed as antagonist; method in brief: as §1
[6] = target: T1, G-protein coupled receptor 65; assay: Antagonist activity against GPR65 (unknown origin) transfected in human HEK293T cells incubated for 15 mins by luminescence counter analysis relative to control; format: functional, cell-based; method in brief: as §1
[7] = target: T1, G-protein coupled receptor 65; assay: Antagonist activity against GPR65 (unknown origin) transfected in human HEK293T cells incubated for 15 mins by luminescence counter analysis; format: functional, cell-based; method in brief: as §1
[8] = Antagonist activity against GPR65 D153A mutant (unknown origin) transfected in human HEK293T cells incubated for 15 mins by luminescence counter analysis relative to control; conditions: HEK-293T, 0.25 h, condition central nervous system disease; method in brief: as §1
[9] = target: T1, G-protein coupled receptor 65; assay: Antagonist activity against GPR65 (unknown origin) transfected in human HEK293T cells incubated for 15 mins in presence of BTB09089 by luminescence counter analysis; format: functional, cell-based; conditions: filed as antagonist; method in brief: as §1
[10] = target: T1, G-protein coupled receptor 65; assay: Agonist activity against GPR65 (unknown origin) transfected in human HEK293T cells incubated for 15 mins by luminescence counter analysis; format: functional, cell-based; conditions: filed as agonist; method in brief: as §1

Activity [3]	Emax [6]	EC50 [7]	Activity [9]	Activity ([7]; filed as antagonist)	Activity [10]	Compound	EC50 [1]	Activity (HEK293T [2])	Activity (HEK293T [4])	Activity (HEK293T [5])	Emax [8]
inactive	2.2%	0.501 µM	–	–	–	COc1ccc(-c2csc(NC(=O)CSc3nc[nH]n3)n2)cc1OC	6.31 µM	Active	Active	Active	1.5%
–	–	–	Active	Active	–	Cc1nc(-c2ncccn2)sc1C(=O)O[C@@H](c1ccccc1)c1ccncc1	–	–	–	–	–
–	7.6%	7.76 µM	–	–	Active	CN1N=C(SCc2ccc(Cl)cc2Cl)Sc2c1cnn(C)c2=O	1.29 µM	Active	Active	Active	8.1%
